Data taken from ChEMBL document CHEMBL1156810, “Synthesis and structure-activity relationships of azamacrocyclic C-X-C chemokine receptor 4 antagonists: analogues containing a single azamacrocyclic ring are potent inhibitors of T-cell tropic (X4) HIV-1 replication” (J Med Chem, 2010).

Tests used:
[1] = Therapeutic index, ratio of CC50 for human MT4 cells to EC50 for HIV1 3B; type: cell-based
Procedure, shortened: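 Selectivity index calculated as CC50 divided by EC50. Both come from parallel 5-day MTT viability assays in MT-4 cells, mock-infected or infected with HIV-1 IIIB at MOI 0.01.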

[2] = test system: Human immunodeficiency virus 1; assay: Antiviral activity against HIV1 3B infected in human MT4 cells assessed as inhibition of virus replication after 5 days by MTT assay; details: Human immunodeficiency virus 1, 3B, MT4, 120 h
[3] = test system: Human immunodeficiency virus 1; assay: Antiviral activity against HIV1 3B infected in human MT4 cells assessed as inhibition of virus replication after 4 days by MTT assay; type: functional, organism-based; details: Human immunodeficiency virus 1, 3B, MT4, 96 h

For c1ccc(CNCc2ccc(CN3CCCNCCNCCCNCC3)cc2)nc1, the selectivity ratio [1] was > 12000 and the EC50 [2] was 9 nM.
With c1ccc(CNCc2ccc(CN3CCCNCCNCCCNCC3)cc2)cc1 the EC50 [2] was 491 nM.
Compound CN(Cc1ccc(CN2CCCNCCNCCCNCC2)cc1)Cc1ccccn1 has an EC50 [2] of 416 nM.
Compound c1ccc(CNCc2ccc(CC3CCNCCc4cccc(n4)CCNCC3)cc2)nc1 has an EC50 [2] of 217 nM.
With c1ccc(CCNCc2ccc(CN3CCCNCCNCCCNCC3)cc2)nc1 the EC50 [2] was 49100 nM.
Nc1ccc(CNCc2ccc(CN3CCCNCCNCCCNCC3)cc2)cc1 showed an EC50 [2] of 717 nM.
c1ccc(CNCc2ccc(CN3CCNCCc4cccc(n4)CCNCC3)cc2)nc1 gave an EC50 [2] of 1 nM.
Work on c1ccc(CNCc2ccc(CN3CCNCCCCCCCNCC3)cc2)nc1 yielded an EC50 [2] of 43 nM.
Nc1ccccc1CNCc1ccc(CN2CCCNCCNCCCNCC2)cc1 gave an EC50 [2] of 1820 nM.
For c1ccc(CNCc2ccc(CN3CCNCCNCCc4cccc(c4)CC3)cc2)nc1, the EC50 [2] was 14100 nM.
Compound c1cc(CNCc2ccc(CN3CCCNCCNCCCNCC3)cc2)ccn1 has an EC50 [2] of 9980 nM.
Compound c1ccc(CNCc2ccc(CC3CCNCCCCCCCNCC3)cc2)nc1 has an EC50 [2] of 2180 nM.
For Cc1cnc(CNCc2ccc(CN3CCCNCCNCCCNCC3)cc2)cn1, the EC50 [2] was 1900 nM.
With c1ccc(CNCc2ccc(CN3CCNCCCSCCCNCC3)cc2)nc1 the EC50 [2] was 13 nM.
For [O-][S+]1CCCNCCN(Cc2ccc(CNCc3ccccn3)cc2)CCNCCC1, the EC50 [2] was 485 nM.
Work on FC1CCCNCCN(Cc2ccc(CNCc3ccccn3)cc2)CCNCCC1 yielded an EC50 [2] of 1240 nM.
Compound c1ccc(CNCc2ccc(CN3CCNCCNCCc4cccc(n4)CC3)cc2)nc1 has an EC50 [2] of 63 nM.
c1ccc(CNCc2ccc(CN3CCNCCc4cccc(c4)CCNCC3)cc2)nc1 showed an EC50 [2] of 40 nM.
c1ccc(CNCc2ccc(CN3CCNCCc4cncc(c4)CCNCC3)cc2)nc1 gave an EC50 [2] of 104 nM.
In the case of c1ccc(CNCc2ccc(CC3CCNCCCOCCCNCC3)cc2)nc1, the EC50 [2] is reported as 426 nM.
In the case of O=C1CN(Cc2ccc(CNCc3ccccn3)cc2)CCc2cccc(n2)CCCCCN1, the EC50 [2] is reported as 126000 nM.
Compound c1ccc(CNCc2ccc(CN3CCCCCCCNCCNCC3)cc2)nc1 has an EC50 [2] of 11100 nM.
For FC1(F)CCCNCCN(Cc2ccc(CNCc3ccccn3)cc2)CCNCCC1, the EC50 [2] was 920 nM.
c1cncc(CNCc2ccc(CN3CCCNCCNCCCNCC3)cc2)c1 showed an EC50 [2] of 8470 nM.
Compound O=S1(=O)CCCNCCN(Cc2ccc(CNCc3ccccn3)cc2)CCNCCC1 has an EC50 [2] of 11900 nM.
Compound c1ccc(CNCc2ccc(CN3CCNCCCCCCc4cccc(n4)C3)cc2)nc1 has an EC50 [3] of 4560 nM.
For c1ccc(CNCc2ccc(CN3CCNCCCCCc4cccc(n4)CC3)cc2)nc1, the EC50 [2] was 1240 nM.
c1ccc(CNCc2ccc(CN3CCNCCCOCCCNCC3)cc2)nc1 showed an EC50 [2] of 4 nM.
For c1cc(CN2CCCNCCNCCCNCC2)ccc1CN1CCCNCCNCCCNCC1 [PLERIXAFOR], the EC50 [2] was 4 nM.
